# The source made the active and inactive calls. No cut-off for these calls is given here.
# How the values were obtained:
# HeLa [1] = assay: Cell cycle arrest in human HeLa cells assessed as reduction in cell population at G2/M phase at 2.4 to 7.2 uM after 24 hrs by propidium iodide staining based flow cytometric analysis; format: functional
# [2] = Cytotoxicity against human HDFa cells assessed as reduction in cell viability after 48 hrs by MTT assay; format: cell-based
# How it was run: (§1)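 Cells seeded at 4 × 10³/well for 24 h runs and for PC-3, or 2 × 10³/well for MCF-7 and HeLa 48 h runs, and attached overnight. Medium replaced with compound-containing medium for 24 or 48 h. MTT (4 mg mL⁻¹) added for the final 3 h, formazan dissolved in DMSO, absorbance read at 570 nm (reference 660 nm). IC₅₀ calculated from at least three independent experiments in duplicate, mean ± SE.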
# HeLa [3] = assay: Antiproliferative activity against human HeLa cells assessed as reduction in cell viability after 48 hrs by MTT assay; format: functional, cell-based; how it was run: as §1
# PC-3 [4] = assay: Antiproliferative activity against human PC3 cells assessed as reduction in cell viability after 24 hrs by MTT assay; format: functional, cell-based; conditions: PC-3, 24 h; how it was run: as §1
# HeLa [5] = assay: Cell cycle arrest in human HeLa cells assessed as reduction in cell population at S phase at 2.4 to 7.2 uM after 24 hrs by propidium iodide staining based flow cytometric analysis; format: functional
# HeLa [6] = assay: Antiproliferative activity against human HeLa cells assessed as reduction in cell viability after 24 hrs by MTT assay; format: functional, cell-based; how it was run: as §1
# MCF7 [7] = assay: Cytostatic activity against human MCF7 cells measured after 24 hrs by MTT assay; format: functional, cell-based; how it was run: as §1
# HeLa [8] = assay: Induction of cell cycle arrest in human HeLa cells assessed as accumulation of cells at G0/G1 phase 2.4 to 7.2 uM after 24 hrs by propidium iodide staining based flow cytometric analysis (reference value: 44%); format: functional
# HeLa [9] = assay: Cytostatic activity against human HeLa cells measured after 24 hrs by MTT assay; format: functional, cell-based; how it was run: as §1
# [10] = Cytotoxicity against human HDFa cells assessed as reduction in cell viability after 24 hrs by MTT assay; format: cell-based; how it was run: as §1
# PC-3 [11] = assay: Antiproliferative activity against human PC3 cells assessed as reduction in cell viability after 48 hrs by MTT assay; format: functional, cell-based; conditions: PC-3, 48 h; how it was run: as §1
# MCF7 [12] = assay: Antiproliferative activity against human MCF7 cells assessed as reduction in cell viability after 24 hrs by MTT assay; format: functional, cell-based; conditions: for IC50: MCF7, 24 h; how it was run: as §1
# PC-3 [13] = assay: Cytostatic activity against human PC3 cells measured after 24 hrs by MTT assay; format: functional, cell-based; how it was run: as §1
# MCF7 [14] = assay: Antiproliferative activity against human MCF7 cells assessed as reduction in cell viability after 48 hrs by MTT assay; format: functional, cell-based; how it was run: as §1
# HeLa [15] = assay: Induction of cell cycle arrest in human HeLa cells assessed as accumulation of cells at G0/G1 phase after 24 hrs by propidium iodide staining based flow cytometric analysis; format: functional
# MCF7 [16] = assay: Induction of cell cycle arrest in human MCF7 cells assessed as accumulation of cells at S phase at 8.7 uM after 24 hrs by Propidium iodide staining based flow cytometric analysis (reference value: 23.75 +/- 1.87%); format: functional
# MCF7 [17] = assay: Induction of cell cycle arrest in human MCF7 cells assessed as accumulation of cells at S phase at 2.9 uM after 24 hrs by Propidium iodide staining based flow cytometric analysis (reference value: 23.75 +/- 1.87%); format: functional
# MCF7 [18] = assay: Induction of cell cycle arrest in human MCF7 cells assessed as accumulation of cells at G0/G1 phase at 2.9 uM after 24 hrs by Propidium iodide staining based flow cytometric analysis (reference value: 47.8 +/- 0.42%); format: functional
# MCF7 [19] = assay: Induction of cell cycle arrest in human MCF7 cells assessed as accumulation of cells at G2/M phase at 8.7 uM after 24 hrs by Propidium iodide staining based flow cytometric analysis (reference value: 27 +/- 2.97%); format: functional
# MCF7 [20] = assay: Induction of cell cycle arrest in human MCF7 cells assessed as accumulation of cells at G2/M phase at 2.9 uM after 24 hrs by Propidium iodide staining based flow cytometric analysis (reference value: 27 +/- 2.97%); format: functional
# MCF7 [21] = assay: Induction of cell cycle arrest in human MCF7 cells assessed as accumulation of cells at G0/G1 phase at 8.7 uM after 24 hrs by Propidium iodide staining based flow cytometric analysis (reference value: 47.8 +/- 0.42%); format: functional
# HeLa [22] = assay: Cell cycle arrest in human HeLa cells assessed as accumulation of cells at S phase at 8.7 uM after 24 hrs by propidium iodide staining based flow cytometric analysis; format: functional
# HeLa [23] = assay: Cell cycle arrest in human HeLa cells assessed as accumulation of cells at G2/M phase at 8.7 uM after 24 hrs by propidium iodide staining based flow cytometric analysis; format: functional
smiles,measurement,setting,value
CC(=O)c1c(O)c(C)c(O)c2c1OC1=Cc3c(c(C)nn3C)C(=O)[C@]12C,Activity,HeLa [1],Active
same,IC50,[2],> 10 µM
same,IC50,"HeLa [3]; Homo sapiens, HeLa, 48 h",1.2 µM
same,IC50,PC-3 [4],> 10 µM
same,Activity,HeLa [5],Active
same,IC50,HeLa [6],2.7 µM
same,Activity,MCF7 [7],inactive
same,Activity,HeLa [8],51 - 65%
same,Activity,HeLa [9],inactive
same,IC50,[10],> 10 µM
same,IC50,PC-3 [11],> 10 µM
same,IC50,MCF7 [12],> 10 µM
same,Activity,PC-3 [13],inactive
same,IC50,"MCF7 [14]; Homo sapiens, MCF7, 48 h",> 10 µM
CC(=O)c1c(O)c(C)c(O)c2c1OC1=Cc3c(c(C)nn3-c3ccc(C)cc3)C(=O)[C@]12C,inhibition,MCF7 [12],inactive
same,inhibition,MCF7 [14],inactive
CC(=O)c1c(O)c(C)c(O)c2c1OC1=Cc3c(c(C)nn3-c3ccc(Cl)c(Cl)c3)C(=O)[C@]12C,inhibition,MCF7 [12],inactive
same,inhibition,MCF7 [14],inactive
CC(=O)c1c(O)c(C)c(O)c2c1OC1=Cc3c(c(C)nn3-c3ccc(F)cc3)C(=O)[C@]12C,inhibition,MCF7 [12],inactive
same,inhibition,MCF7 [14],inactive
CC(=O)c1c(O)c(C)c(O)c2c1OC1=Cc3c(c(C)nn3-c3ccccc3)C(=O)[C@]12C,inhibition,MCF7 [12],inactive
same,inhibition,MCF7 [14],inactive
COc1ccc(-n2nc(C)c3c2C=C2Oc4c(C(C)=O)c(O)c(C)c(O)c4[C@]2(C)C3=O)cc1,inhibition,MCF7 [12],inactive
same,inhibition,MCF7 [14],inactive
CC(=O)c1c(O)c(C)c(O)c2c1OC1=Cc3c(c(C)nn3C)C(=O)C12C (racemic),Activity,HeLa [1],Active
same,IC50,[2],> 10 µM
same,IC50,"HeLa [3]; Homo sapiens, HeLa, 48 h",1.1 µM
same,IC50,PC-3 [4],> 10 µM
same,Activity,HeLa [5],Active
same,Activity,HeLa [15],Dose-dependent effect
same,IC50,HeLa [6],2.7 µM
same,Activity,MCF7 [7],inactive
same,Activity,HeLa [8],51 - 65%
same,Activity,HeLa [9],inactive
same,IC50,[10],> 10 µM
same,IC50,PC-3 [11],> 10 µM
same,IC50,MCF7 [12],> 10 µM
same,Activity,PC-3 [13],inactive
same,IC50,"MCF7 [14]; Homo sapiens, MCF7, 48 h",> 10 µM
CC(=O)c1c(O)c(C)c(O)c2c1OC1=Cc3c(c(C)nn3-c3ccc(C)cc3)C(=O)C12C (racemic),inhibition,MCF7 [12],inactive
same,inhibition,MCF7 [14],inactive
CC(=O)c1c(O)c(C)c(O)c2c1OC1=Cc3c(c(C)nn3-c3ccc(Cl)c(Cl)c3)C(=O)C12C (racemic),inhibition,MCF7 [12],inactive
same,inhibition,MCF7 [14],inactive
CC(=O)c1c(O)c(C)c(O)c2c1OC1=Cc3c(c(C)nn3-c3ccc(F)cc3)C(=O)C12C (racemic),inhibition,MCF7 [12],inactive
same,inhibition,MCF7 [14],inactive
CC(=O)c1c(O)c(C)c(O)c2c1OC1=Cc3c(c(C)nn3-c3ccccc3)C(=O)C12C (racemic),inhibition,MCF7 [12],inactive
same,inhibition,MCF7 [14],inactive
COc1ccc(-n2nc(C)c3c2C=C2Oc4c(C(C)=O)c(O)c(C)c(O)c4C2(C)C3=O)cc1 (racemic),inhibition,MCF7 [12],inactive
same,inhibition,MCF7 [14],inactive
CC(=O)c1c(O)c(C)c(O)c2c1OC1=CC(=O)C(C(C)=O)C(=O)C12C (stereo in doubt; (+)-1) [listing 1 of 2 here],Activity,MCF7 [16],22.4%
same,IC50,HeLa [3]; hela,10 to 23.7 µM
same,Activity,MCF7 [17],23%
same,Activity,MCF7 [18],46%
same,Activity,MCF7 [19],24.8%
same,Activity,MCF7 [20],28.8%
same,Activity,MCF7 [21],50.6%
same,IC50,MCF7 [14]; mcf7,10 to 75.7 µM
CC(=O)c1c(O)c(C)c(O)c2c1OC1=CC(=O)C(C(C)=O)C(=O)C12C (stereo in doubt; (+)-1) [listing 2 of 2 here],Activity,HeLa [22],Active
same,Activity,HeLa [23],Active
CC(=O)c1c(O)c(C)c(O)c2c1OC1=CC(=O)C(C(C)=O)C(=O)C12C (stereo in doubt; (-)-1) [listing 1 of 2 here],Activity,MCF7 [16],20.6%
same,IC50,[2],> 10 µM
same,IC50,"HeLa [3]; Homo sapiens, HeLa, 48 h",> 10 µM
same,IC50,PC-3 [4],> 10 µM
same,Activity,MCF7 [17],22.9%
same,Activity,MCF7 [18],46.95%
same,IC50,HeLa [6],> 10 µM
same,Activity,MCF7 [19],24.95%
same,Activity,MCF7 [20],28.25%
same,IC50,[10],> 10 µM
same,IC50,PC-3 [11],> 10 µM
same,IC50,MCF7 [12],> 10 µM
same,Activity,MCF7 [21],52.35%
same,IC50,"MCF7 [14]; Homo sapiens, MCF7, 48 h",> 10 µM
CC(=O)c1c(O)c(C)c(O)c2c1OC1=CC(=O)C(C(C)=O)C(=O)C12C (stereo in doubt; (-)-1) [listing 2 of 2 here],Activity,HeLa [22],Active
same,Activity,HeLa [23],Active

# From ChEMBL document CHEMBL4334455, “Synthesis of Usnic Acid Derivatives and Evaluation of Their Antiproliferative Activity against Cancer Cells” (J Nat Prod, 2019)
